# Screening results: PubChem BioAssay, several laboratories
# This is a sample that favours compounds with a hit; in the whole collection about 1.8% have one here.
# bovine MsrA act: bovine methionine sulfoxide reductase A activation | purified bovine MsrA, absorbance read-out | activation, % at 10.6 µM | hit rate 0.3% among 360,000 | AID 602163; in the data active = activation above about 7.5%;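 note: 0% = vehicle and 100% = reference activator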
# SKN-1 inh: inhibitors of C. elegans SKN-1 | C. elegans VP596 Pgst-4::GFP/RFP ratio, acrylamide-induced, 24 h | AID 624304 | hit rate 0.49% among 360,000 | inhibition, % at 21.8 µM;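 active = interference check ratio from 0.5 to 1.5 plus GFP to RFP signal ratio inhibition reaching or exceeding a fixed threshold, cut at about 30% in these data, passing the limit was not always enough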
# MsrA inhibitor: inhibitors of bovine MsrA; purified bovine MsrA, absorbance read-out; inhibition, % at 15.5 µM; AID 651718; hit rate 0.75% among 360,000; in the data active = inhibition above about 4.5%;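 note: 0% = vehicle wells with enzyme and 100% = reference inhibitor wells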
# beta cell repl: inducers of beta-cell replication in MIN6 cells; MIN6 cells proliferation, ATPlite luminescence, 48 h; cells starved in 0.2% serum; 100% = growth in 10% serum; proliferation, % at 10 µM; hit rate 0.29% among 330,000; AID 2380;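 active = compounds whose signal lies at least 3.5 SD above the mean of all wells on their plate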;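 note: 0% = DMSO-treated cells in low-serum medium and 100% = 10% serum control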
# MT1-MMP act inh: MT1-MMP (human) activation inhibition | P50281 | HT1080 RFP-PRO-GFP cells, GFP/RFP ratio fluorescence, overnight; percent of plate control window, DMSO zero | GFP/RFP ratio change, % at 20 µM | hit rate 0.061% among 360,000;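 active = GFP/RFP ratio change of at least 30% with cell ATP level not reduced by more than half and red fluorescence within 50% of control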
#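 Read-out: GFP/RFP fluorescence ratio; Test system: RFP-PRO-GFP reporter HT1080 cells; Compound dosing: single-point 20 µM compound, 1% DMSO; Times: overnight compound exposure at 37 °C.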
# DAGLB inh: diacylglycerol lipase beta (human) inhibition; Q8NCG7; HEK293T DAGLB membrane lysate, EnzChek fluorogenic substrate; inhibition, % at 5.17 µM; hit rate 0.059% among 340,000; AID 504411; in the data active = inhibition above about 34%;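 note: 0% = enzyme with vehicle and 100% = wells lacking enzyme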
# Target sequence (Q8NCG7 whole entry, looked up): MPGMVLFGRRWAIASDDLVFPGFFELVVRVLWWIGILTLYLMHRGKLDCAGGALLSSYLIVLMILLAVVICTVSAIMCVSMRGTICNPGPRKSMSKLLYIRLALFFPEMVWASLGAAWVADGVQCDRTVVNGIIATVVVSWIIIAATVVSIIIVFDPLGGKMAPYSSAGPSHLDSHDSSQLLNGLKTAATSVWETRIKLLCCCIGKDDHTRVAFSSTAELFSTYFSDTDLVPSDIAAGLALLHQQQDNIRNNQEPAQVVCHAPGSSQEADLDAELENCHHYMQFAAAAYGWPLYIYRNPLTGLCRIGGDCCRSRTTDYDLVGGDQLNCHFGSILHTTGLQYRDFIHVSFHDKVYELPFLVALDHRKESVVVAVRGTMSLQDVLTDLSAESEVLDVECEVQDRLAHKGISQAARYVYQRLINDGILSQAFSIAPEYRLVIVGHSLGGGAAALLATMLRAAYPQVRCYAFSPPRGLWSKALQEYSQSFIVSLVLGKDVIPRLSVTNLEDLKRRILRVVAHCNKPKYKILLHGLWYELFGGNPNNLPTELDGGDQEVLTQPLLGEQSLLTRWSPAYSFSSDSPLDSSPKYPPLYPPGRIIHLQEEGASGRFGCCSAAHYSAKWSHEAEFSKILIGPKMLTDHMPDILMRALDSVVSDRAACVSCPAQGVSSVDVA
# * = called active by the depositor; . = no result given.
SMILES,bovine MsrA act,SKN-1 inh,MsrA inhibitor,beta cell repl,MT1-MMP act inh,DAGLB inh
CC(C)C1S/C(=N/N=C/c2ccco2)NC1=O (stereo not drawn),0,0,4.7*,1,7,-1
CCOC(=O)C(=CNc1ccc2c(c1)CCN2C(C)=O)C(=O)OCC,-5,1,4.9*,-3,1,3
Oc1ccccc1C=NC(N=Cc1ccccc1O)c1ccccc1O (stereo not drawn),.,.,1,.,.,.
Cc1ccsc1C=Nc1ccc(O)cc1,-11,28*,.,-4,9,7
CCn1c(CSc2nnc(-c3ccncc3)n2CCOC)nc2cc(C(=O)O)ccc21,-2,38*,0,0,22,1
COc1ccc(OCCN(C)C(=O)c2cccc(S(=O)(=O)N(C)c3ccccc3)c2)cc1,-2,37*,0,-6,3,-1
N#CC1(NC(=O)CSc2nnc(-c3ccccc3F)n2N)CCCCC1,4,-3,0,-3,-5,2
O=C(NCc1ccco1)c1sc2cc(Cl)ccc2c1Cl,-2,38*,0,-2,5,-17
Cc1ccc2cc(CN(c3ccccc3C)S(=O)(=O)c3ccccc3)c(=O)[nH]c2c1,-3,15,2,-3,-3,-1
C[C@@H]1C=C[C@](Cc2ccccc2)(C(=O)NCC2CC2)N1C(=O)c1ccccc1,0,35*,0,1,2,-2
CN(C)c1ccc(-c2nnc(-c3ccccc3F)o2)cc1,4,1,4.6*,-4,2,-18
CCOc1ccc(-c2nnc(-c3cccs3)o2)cc1OCC,-2,15,1,0,2,-10
COc1ccccc1NC(=O)CCC(=O)OCC(=O)c1ccc(C)c([N+](=O)[O-])c1,-2,3,1,-3,0,4
CC(/C=N/N1CCN(Cc2ccccc2)CC1)=C\c1ccccc1,-2,62*,1,-3,-1,-6
CC(C)OP(=O)(OC(C)C)C(NC(=O)c1ccccc1)C(N)=O (stereo not drawn),-5,-12,0,0,0,-2
Cc1ccc(Cc2nc(-c3cccnc3)no2)cc1,-14,-18,-1,-1,0,-3
COc1cccc(C(=O)Nc2cccc(NC(=O)c3ccccc3Cl)c2)c1,-3,5,0,0,2,1
CCN=C1NC(c2cccc(F)c2)C(C(=O)OC)=C(C)N1Cc1ccccc1C(F)(F)F (stereo not drawn),.,.,1,.,.,.
N#C/C(=C\c1ccc(N2CCOCC2)cc1)c1ccccc1,-1,48*,2,-3,-1,-3
Clc1ccc(-c2nnc(-c3cccnc3)o2)cc1,-1,40*,3,-3,-4,-2
O=c1[nH]c2cc(Cl)c(Br)cc2o1,-3,35*,0,.,1,2
Brc1ccc(-c2nnc(-c3ccccc3Br)o2)cc1,-2,65*,0,-3,0,-22
Fc1ccc(CSc2ncnc3ccccc23)cc1,-2,62*,0,0,-13,-3
CCc1ccc(C2CC3C(CN2S(=O)(=O)c2ccc(C)cc2)[C@@H](O)C[C@@H](c2ccc(CC)cc2)N3S(=O)(=O)c2ccc(C)cc2)cc1 (stereo partly drawn),.,-4,-1,.,0,.
CCCCNC(=S)N/N=C/c1ccc(C)s1,-2,10,4.7*,-3,0,2
SMILES,bovine MsrA act,SKN-1 inh,MsrA inhibitor,beta cell repl,MT1-MMP act inh,DAGLB inh
O=C(NNC(=O)C1CC1c1ccccc1)Nc1ccccc1 (stereo not drawn),-1,2,0,1,-1,0
COc1ccc(CCNC(=O)c2ccc(NC(=O)CC3SC(N4CCCC4)=NC3=O)cc2)cc1 (stereo not drawn),0,-13,-1,-3,0,1
COc1ccc(NC(=O)Nc2ccc(OC)cc2)cc1,-5,3,0,-3,6,-1
Nc1nnc(CC(=O)N/N=C\c2ccc(-c3cccc(Cl)c3)o2)s1,-5,1,3,0,-1,-1
Clc1ccccc1-c1nc2ccccc2[nH]1,-4,24,-2,-3,-2,-1
CCCCOC(=O)c1ccc(NC(=O)/C=C/c2cccs2)cc1,-1,37*,1,-2,-5,-5
Cc1cc(Br)cn2c(Cc3ccccc3C(F)(F)F)c(-c3ccco3)nc12,.,.,1,.,.,.
COc1ccc(Sc2cccc(Cl)c2)c(C(=O)O)c1,.,.,0,.,.,.
N/C(=N\OC(=O)CSc1ccccc1)c1ccccn1,-10,-7,-1,1,-1,-3
CC(C)C[C@H]1COc2cccc(N3CCCCC3)c2S(=O)(=O)N1,.,.,-1,.,.,.
COc1cccc(-c2ncc3ccccc3c2COC(=O)c2ccc(C(F)(F)F)cc2)c1,-2,-14,0,-5,0,0
c1ccc(-c2ccc(-n3ccnc3)cc2)cc1,-4,82*,0,-2,-2,-4
CCOC(=O)[C@@H]1CSCCS(=O)(=O)N1Cc1ccc(C(F)(F)F)cc1,.,.,0,.,.,.
CC(=O)Nc1ccc(NC(=O)c2cc(=O)c3cc(C)c(C)cc3o2)cc1,0,18,-1,-2,-2,-2
CSC1=NC2(CC(c3ccccc3)Oc3cc(O)ccc32)CC(C)(C)N1 (stereo not drawn),-1,43*,-1,-4,-9,-5
COCCCNC(=O)C[C@H]1C[C@@]2(C(=O)OC)C(=C[C@H](C(C)C)O[C@@H]2C2CC2)N(Cc2ccccc2)C1=O,.,.,0,.,.,.
O=C(O)c1ccc(N/N=C/c2cccc(C(F)(F)F)c2)cc1,-15,-11,4,-3,-6,-8
CCCSc1nc(N2CCOCC2)c2c(c1C#N)CC(C)(C)SC2,-3,38*,0,-5,-2,-14
N#Cc1ccc(-c2nc3c4ccccc4ccn3c2Cc2ccccc2C(F)(F)F)cc1,0,42*,1,.,3,.
O=c1[nH]c(/C=C/c2ccc3c(c2)OCO3)c([N+](=O)[O-])c(=O)[nH]1,.,.,.,-1,.,.
COCC(=O)/C=C1\Sc2ccccc2N1C,-5,10,5.1*,-1,7,-5
O=C(Nc1ccc2c(c1)CN(Cc1ccco1)CC2)C1CCCO1 (stereo not drawn),-3,37*,0,0,-6,0
O=C(N/N=C/c1cc(Br)ccc1O)c1ccncc1,-3,4,0,-4,-3,3
CCOC(=O)CN1N=C(/C=C/c2ccc(OC)cc2)CCC1=O,-10,7,6.1*,-1,4,-5
CN(C)c1ccc(/C=N/NC(=O)CCC(=O)NCc2ccccc2)cc1,-4,2,4,0,5,1
COc1cccc(C(=O)NCc2ccc3c(c2)cc(C)n3C)c1,-5,50,-1,-3,31,4
